ChEMBL document CHEMBL1212784, “Structure-microbicidal activity relationship of synthetic fragments derived from the antibacterial alpha-helix of human lactoferrin” (2010)
Values after ≈ are worked out from the molar mass of the structure shown. Positions of bridges follow the written chain, without caps; N, C: chain ends. Non-standard residues stand in square brackets, D forms with d. Residues, ends and D or L forms follow the SMILES beside them. Nle = CCCC[C@H](N)C(=O)O; Orn = NCCC[C@H](N)C(=O)O

Experiments:
Assay type in all cases: functional
Staphylococcus aureus [1] = assay: Antimicrobial activity against methicillin resistant Staphylococcus aureus MRS3525 incubated in bactopeptone
How it was run: (§1)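 Log-phase cells (BHI overnight at 37°C with shaking, subcultured 2 h, washed) at about 2 × 10^5 cells/ml final, exposed to twofold peptide dilutions in duplicate or triplicate. Medium: BHIdil (1/100 of 3.4% BHI, pH 6.7–6.9) or 1% Bactopeptone (pH 7.0). 2 h at 37°C, humid. 5-μl drops plated on blood agar overnight for CFU. MMC99 is the lowest concentration giving ≥99% kill.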

Candida albicans [2] = assay: Antimicrobial activity against […] Candida albicans ATCC […] incubated in diluted brain heart infusion medium; conditions: ATCC 6454; how it was run: as §1
Candida albicans [3] = assay: Antimicrobial activity against Candida albicans ATCC […] incubation in bactopeptone; conditions: ATCC 64549
How it was run: (§2)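 Microplate killing assay in 1% Bactopeptone (pH 7.0). Log-phase organisms (BHI overnight, 2 h subculture, 37°C, washed), final ~2 × 10^5 cells/ml, with twofold peptide dilutions, 37°C humid chamber 2 h (or 20 h where stated). 5 μl drops plated on blood agar overnight; MMC99 = lowest concentration giving ≥99% inoculum reduction; duplicates.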

[4] = Antimicrobial activity against Escherichia coli O6 K5 incubation in bactopeptone; how it was run: as §2
Staphylococcus aureus [5] = assay: Antimicrobial activity against methicillin resistant Staphylococcus aureus MRS3525 incubated in diluted brain heart infusion medium; how it was run: as §1
[6] = Antimicrobial activity against Escherichia coli O6 K5 incubated in diluted brain heart infusion medium
How it was run: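 Microplate assay in diluted BHI (1/100 of 3.4%, pH 6.7 to 6.9), log-phase cells at ~2 × 10^5 cells/ml, twofold peptide dilutions, 2 h at 37°C in humid chamber; drops plated on blood agar, CFU counted; MMC99 = minimum concentration giving ≥99% killing of inoculum; duplicates.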

Staphylococcus aureus [7] = assay: Antimicrobial activity against Staphylococcus aureus 1800 (CCUG 1800) incubation in bactopeptone; how it was run: as §2

Molecule | MIC99 (Staphylococcus aureus [1]) [µg/mL] | MIC99 (Candida albicans [2]) [µg/mL] | MIC99 (Candida albicans [3]) [µg/mL] | MIC99 [4] [µg/mL] | MIC99 (Staphylococcus aureus [5]) [µg/mL] | MIC99 [6] [µg/mL] | MIC99 (Staphylococcus aureus [7]) [µg/mL]
H-CFQWQRNMRKAR-OH | > 100 | 25 | 50 | 50 | 3.5 | 12 | 
H-CFAWKRNMRKVR-OH |  |  | 25 | 50 |  |  | 25
H-CFQWQRAMRKVR-OH | 50 | 6 | 25 | 25 | 3.5 | 6 | 
H-CFALKKAMKKVR-OH |  |  | 25 | 25 |  |  | 50
H-CFQWQRNMRAVR-OH | > 100 | 25 | > 100 | 100 | 3.5 | 12 | 
CC[C@H](C)[C@H](NC(=O)[C@@H]1CSSC[C@H](NC(=O)[C@H](CCCCN)NC(=O)[C@@H](NC(=O)[C@H](C)NC(=O)[C@H](CCC(=O)O)NC(C)=O)[C@@H](C)O)C(=O)N[C@@H](Cc2ccccc2)C(=O)N[C@@H](CCC(N)=O)C(=O)N[C@@H](Cc2c[nH]c3ccccc23)C(=O)N[C@@H](CCCCN)C(=O)N[C@@H](CCCNC(=N)N)C(=O)N[C@@H](CC(N)=O)C(=O)N[C@@H](CCSC)C(=O)N[C@@H](CCCNC(=N)N)C(=O)N[C@@H](CCCCN)C(=O)N[C@@H](C(C)C)C(=O)N[C@@H](CCCNC(=N)N)C(=O)NCC(=O)N2CCC[C@H]2C(=O)N2CCC[C@H]2C(=O)N[C@@H](C(C)C)C(=O)N[C@@H](CO)C(=O)N1)C(=O)N[C@@H](CCCCN)C(=O)N[C@@H](CCCNC(=N)N)C(N)=O (Ac-EATKCFQWKRNMRKVRGPPVSCIKR-NH2; disulfide 5-22) |  |  | 50 (≈ 16.3 µM) | 12 (≈ 3.92 µM) |  |  | 25 (≈ 8.17 µM)
H-CFQWQRNMAKVR-OH | > 100 | 25 | > 100 | > 100 | 7 | 25 | 
CC[C@H](C)[C@H](NC(=O)[C@@H]1CSSC[C@H](NC(=O)[C@H](CCCCN)NC(=O)[C@@H](NC(=O)[C@H](C)NC(=O)[C@H](CCC(=O)O)NC(C)=O)[C@@H](C)O)C(=O)N[C@@H](Cc2ccccc2)C(=O)N[C@@H](CCC(N)=O)C(=O)N[C@@H](Cc2c[nH]c3ccccc23)C(=O)N[C@@H](CCC(N)=O)C(=O)N[C@@H](CCCNC(=N)N)C(=O)N[C@@H](C)C(=O)N[C@@H](CCSC)C(=O)N[C@@H](CCCNC(=N)N)C(=O)N[C@@H](CCCCN)C(=O)N[C@@H](C(C)C)C(=O)N[C@@H](CCCNC(=N)N)C(=O)NCC(=O)N2CCC[C@H]2C(=O)N2CCC[C@H]2C(=O)N[C@@H](C(C)C)C(=O)N[C@@H](CO)C(=O)N1)C(=O)N[C@@H](CCCCN)C(=O)N[C@@H](CCCNC(=N)N)C(N)=O (Ac-EATKCFQWQRAMRKVRGPPVSCIKR-NH2; disulfide 5-22) |  |  | 37 (≈ 12.3 µM) | 100 (≈ 33.2 µM) |  |  | 50 (≈ 16.6 µM)
H-CFQWQRNMRKVA-OH | > 100 | 25 | > 100 | > 100 | 7 | 12 | 
H-CAQWQRNMRKVR-OH |  | 12 |  |  | 7 | 12 | 
CCCC[C@H](NC(=O)[C@H](Cc1c[nH]c2ccccc12)NC(=O)[C@H](CCC(N)=O)NC(=O)[C@H](Cc1ccccc1)NC(=O)[C@@H](N)CS)C(=O)N[C@@H](CCCNC(=N)N)C(=O)N[C@@H](CC(N)=O)C(=O)N[C@@H](CCSC)C(=O)N[C@@H](CCCNC(=N)N)C(=O)N[C@@H](CCCCN)C(=O)N[C@H](C(=O)N[C@@H](CCCNC(=N)N)C(=O)O)C(C)C (H-CFQW[Nle]RNMRKVR-OH) |  |  | 25 (≈ 15.3 µM) | 50 (≈ 30.5 µM) |  |  | 50 (≈ 30.5 µM)
H-CFQWKRAMRKVR-OH |  |  | 12 | 12 |  |  | 12
H-CFQWARNMRKVR-OH | 100 | 12 | 50 | 50 | 3.5 | 12 | 
CSCC[C@H](NC(=O)[C@H](CC(N)=O)NC(=O)[C@H](CCCNC(=N)N)NC(=O)[C@H](CCCN)NC(=O)[C@H](Cc1c[nH]c2ccccc12)NC(=O)[C@H](CCC(N)=O)NC(=O)[C@H](Cc1ccccc1)NC(=O)[C@@H](N)CS)C(=O)N[C@@H](CCCNC(=N)N)C(=O)N[C@@H](CCCCN)C(=O)N[C@H](C(=O)N[C@@H](CCCNC(=N)N)C(=O)O)C(C)C (H-CFQW[Orn]RNMRKVR-OH) |  |  | 25 (≈ 15.3 µM) | 25 (≈ 15.3 µM) |  |  | 50 (≈ 30.5 µM)
